Consider two compounds from ChEMBL document CHEMBL3232843, “Novel pyrrolidine diketopiperazines selectively inhibit melanoma cells via induction of late-onset apoptosis” (J Med Chem, 2014).

In general, IC50 refers to the concentration needed to halve the response being measured. The low end stands for greater potency, the high end for weaker potency. The inhibition is the relative decrease from the control value, in per cent.

For one test, the system named is CHO-K1. Nature of the test: Selectivity ratio of IC50 for human M14 cells over IC50 for CHOK1 cells. It counts as functional. In short, it runs like this: (§1)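 Ratio of 72 h CellTiter-Glo IC50 values between the stated cell lines. Each IC50 comes from a 10-point 1:3 dose–response series and is the mean of three experiments ± standard deviation.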
For test [1], the system named is A549. Nature of the test: Selectivity ratio of IC50 for human M14 cells over IC50 for human A549 cells. It counts as functional. In short, it runs like this:
as §1

In test [2] the test system is A549. In words: Cytotoxicity against human A549 cells after 72 hrs by CellTiter-Glo luminescence assay. It is filed as functional, cell-based. The settings on record: A549, 72 h. Put shortly: (§2)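 1250 cells per well in serum-free medium (F12 for CHO-K1 and A549, DMEM for M14). Compounds given as 10-point 1:3 serial dilutions from a 300 µM stock, plus a gefitinib control. Incubated 72 h at 37 °C, 5% CO2. CellTiter-Glo added for 15 min at room temperature, then luminescence read. Viability normalized to media-only wells (0%) and 1% DMSO wells (100%). Run in triplicate.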
For orientation: ATP-based viability assays read luminescence as a measure of living cells.

Test [3] can be described thus: Cytotoxicity against CHOK1 cells after 72 hrs by CellTiter-Glo luminescence assay. It is filed as cell-based. The settings on record: Cricetulus griseus, CHO-K1, 72 h. In short, it runs like this:
as §2

Test [4] has as its system M14. In words: Cytotoxicity against human M14 cells after 72 hrs by CellTiter-Glo luminescence assay. It is filed as functional, cell-based. The settings on record: for IC50: M14, 72 h. In short, it runs like this: as §2
Test [5] concerns the target T1, Protein deacetylase HDAC6 (Homo sapiens) (UniProt Q9UBN7).
T1 sequence (whole entry): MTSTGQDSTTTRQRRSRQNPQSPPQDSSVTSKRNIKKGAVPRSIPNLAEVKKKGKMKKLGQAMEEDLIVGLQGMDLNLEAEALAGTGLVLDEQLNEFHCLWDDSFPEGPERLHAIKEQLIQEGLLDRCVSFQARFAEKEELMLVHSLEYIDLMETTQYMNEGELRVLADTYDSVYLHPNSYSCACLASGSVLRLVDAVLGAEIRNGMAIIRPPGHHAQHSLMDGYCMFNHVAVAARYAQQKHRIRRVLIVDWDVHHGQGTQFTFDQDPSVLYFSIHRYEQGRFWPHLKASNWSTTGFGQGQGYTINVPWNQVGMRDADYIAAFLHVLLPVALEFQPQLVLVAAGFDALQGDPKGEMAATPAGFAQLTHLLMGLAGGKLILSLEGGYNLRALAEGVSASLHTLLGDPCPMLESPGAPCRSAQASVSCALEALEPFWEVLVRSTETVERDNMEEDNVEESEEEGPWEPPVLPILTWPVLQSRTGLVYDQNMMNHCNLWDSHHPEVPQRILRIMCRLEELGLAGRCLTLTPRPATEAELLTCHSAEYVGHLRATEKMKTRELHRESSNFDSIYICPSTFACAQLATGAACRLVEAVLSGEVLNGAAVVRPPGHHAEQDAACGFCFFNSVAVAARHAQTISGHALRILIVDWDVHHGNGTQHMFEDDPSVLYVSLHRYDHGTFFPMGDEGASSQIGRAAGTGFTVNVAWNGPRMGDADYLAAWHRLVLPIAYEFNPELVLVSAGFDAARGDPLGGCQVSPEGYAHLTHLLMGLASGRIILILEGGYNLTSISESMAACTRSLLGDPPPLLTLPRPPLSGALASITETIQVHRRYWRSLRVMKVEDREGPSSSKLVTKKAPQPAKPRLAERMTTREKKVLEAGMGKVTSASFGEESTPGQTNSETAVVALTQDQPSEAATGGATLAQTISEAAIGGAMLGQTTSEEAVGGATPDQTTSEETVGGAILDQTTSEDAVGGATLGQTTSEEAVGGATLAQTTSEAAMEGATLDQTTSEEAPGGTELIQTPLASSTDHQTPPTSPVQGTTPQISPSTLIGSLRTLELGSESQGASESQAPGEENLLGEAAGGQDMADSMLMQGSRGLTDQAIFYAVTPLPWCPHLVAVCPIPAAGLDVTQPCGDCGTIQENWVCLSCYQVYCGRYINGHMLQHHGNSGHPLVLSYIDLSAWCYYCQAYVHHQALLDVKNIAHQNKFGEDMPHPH
Nature of the test: Inhibition of HDAC6 (unknown origin) up to 100 uM.

Test [6] addresses Histone deacetylase 1 (Homo sapiens) (UniProt Q13547). Nature of the test: Inhibition of HDAC1 (unknown origin) up to 100 uM.
Test [7] concerns the target Histone deacetylase 2 (Homo sapiens) (UniProt Q92769). In words: Inhibition of HDAC2 (unknown origin) up to 100 uM.
For test [8], the system named is M14. Nature of the test: Cytotoxicity against human M14 cells assessed as cell viability after 48 hrs using bis-AAF-R110 as substrate by ApoTox-Glo triplex assay. It is filed as functional, cell-based. In short, it runs like this:
(§3)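 M14 cells, 1250 per well, in serum-free DMEM, settled 4 h, then given 1:3 serial dilutions. Ionomycin, terfenadine and panobinostat were the controls. Incubated 4, 24, 48 or 72 h at 37 °C. A reagent containing 400 µM GF-AFC (live-cell protease, ex 400/em 505 nm) and 400 µM bis-AAF-R110 (dead-cell protease, ex 485/em 520 nm) was applied for 30 min at 37 °C. Caspase-Glo 3/7 (DEVD) luminescence was then read after 30 min at room temperature.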

The test system of test [9] is M14. Nature of the test: Cytotoxicity against human M14 cells assessed as cell viability after 48 hrs using GF-AFC as substrate by ApoTox-Glo triplex assay. It counts as functional, cell-based. Put shortly:
as §3

Test [10] concerns M14. Nature of the test: Induction of apoptosis human M14 cells assessed as caspase activity at 100 uM after 72 hrs using DEVD peptide as substrate by ApoTox-Glo triplex assay. It counts as functional, cell-based. Put shortly: as §3
For test [11], the system named is M14. Nature of the test: Induction of apoptosis human M14 cells assessed as caspase activity at 100 uM after 48 hrs using DEVD peptide as substrate by ApoTox-Glo triplex assay relative to control. It is filed as functional. Put shortly: (§4)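 M14 #5 cells, 1250 per well in serum-free DMEM, pre-incubated 4 h at 37 °C, 5% CO2. Compounds added as 1:3 serial dilutions; incubated 4, 24, 48 and 72 h. Per time point, a reagent containing 400 µM GF-AFC (live-cell protease) and 400 µM bis-AAF-R110 (dead-cell protease) was added for 30 min at 37 °C, then fluorescence was read. Caspase-Glo 3/7 was added next, 30 min at room temperature, then luminescence.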

Test [12] concerns M14. In words: Induction of apoptosis human M14 cells assessed as caspase activity at 100 uM after 24 hrs using DEVD peptide as substrate by ApoTox-Glo triplex assay relative to control. It counts as functional. Put shortly:
as §4

For test [13], the system named is M14. Nature of the test: Cytotoxicity against human M14 cells assessed as cell viability at 100 uM after 4 hrs using bis-AAF-R110 as substrate by ApoTox-Glo triplex assay. It counts as functional, cell-based. Put shortly:
as §3

Test [14] concerns M14. In words: Induction of apoptosis human M14 cells assessed as caspase activity at 100 uM after 4 hrs using DEVD peptide as substrate by ApoTox-Glo triplex assay. It is filed as functional, cell-based. In short, it runs like this:
as §3

In test [15] the test system is M14. Nature of the test: Cytotoxicity against human M14 cells assessed as cell viability at 100 uM after 4 hrs using GF-AFC as substrate by ApoTox-Glo triplex assay. It is filed as functional, cell-based. In short, it runs like this: as §3
In test [16] the test system is M14. Nature of the test: Cytotoxicity against human M14 cells assessed as cell viability at 100 uM after 48 hrs by CellTiter-Glo luminescence assay. It is filed as functional, cell-based. Put shortly: (§5)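 M14 cells, 1250 per well, in serum-free DMEM. Compounds given in 10-point 1:3 dilution series starting at 100 µM; controls were gefitinib, doxorubicin and ionomycin. Incubated at 37 °C, 5% CO2. CellTiter-Glo luminescence read at 4, 24, 48 and 72 h. Viability normalized to media-only wells and 1% DMSO-treated wells.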

The subject of test [17] is M14. In words: Cytotoxicity against human M14 cells assessed as cell viability at 100 uM after 24 hrs by CellTiter-Glo luminescence assay. It is filed as functional, cell-based. Put shortly: as §5
Test [18] relates to M14. Nature of the test: Cytotoxicity against human M14 cells assessed as cell viability at 100 uM after 4 hrs by CellTiter-Glo luminescence assay. It is filed as functional, cell-based. In short, it runs like this: as §5
Test [19] is described as follows: Cytotoxicity against mouse B16F10 cells expressing p53 mutant at 10 uM after 48 hrs by hexosaminidase assay. It counts as functional. The settings on record: B16-F10, 48 h. Put shortly: (§6)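 SK-MEL-28 or B16/F10 cells plated in 96-well plates, grown overnight, then treated with 0–50 µM compound for 48 h. Cells washed with PBS, given hexosaminidase substrate for 30 min at 37 °C, then developer. Absorbance read at 405 nm. Percent viability = treated/control absorbance × 100.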

The test system of test [20] is SK-MEL-28. In words: Cytotoxicity against human SK-MEL-28 cells expressing B-raf V600E mutant at 10 uM after 48 hrs by hexosaminidase assay. It counts as functional. The settings on record: SK-MEL-28, 48 h. Put shortly: as §6
The nature of test [21]: (§7) Cytotoxicity against mouse B16F10 cells expressing p53 mutant after 48 hrs by hexosaminidase assay. The settings on record: B16-F10, 48 h. It is filed as functional, cell-based. In short, it runs like this: as §6
The test system of the next test is B16-F10. Described as §7. It is filed as functional, cell-based. Put shortly:
as §6

Test [22] deals with SK-MEL-28. In words: Cytotoxicity against human SK-MEL-28 cells expressing B-raf V600E mutant after 48 hrs by hexosaminidase assay. It is filed as functional, cell-based. Put shortly: as §6

Calls of active or inactive are those of the source. The calls are words filed in the database; no cut-off is given here. Where only a bound is given, the exact number is not on record here.

Sequence of Histone deacetylase 1 (Homo sapiens) (Q13547 whole entry): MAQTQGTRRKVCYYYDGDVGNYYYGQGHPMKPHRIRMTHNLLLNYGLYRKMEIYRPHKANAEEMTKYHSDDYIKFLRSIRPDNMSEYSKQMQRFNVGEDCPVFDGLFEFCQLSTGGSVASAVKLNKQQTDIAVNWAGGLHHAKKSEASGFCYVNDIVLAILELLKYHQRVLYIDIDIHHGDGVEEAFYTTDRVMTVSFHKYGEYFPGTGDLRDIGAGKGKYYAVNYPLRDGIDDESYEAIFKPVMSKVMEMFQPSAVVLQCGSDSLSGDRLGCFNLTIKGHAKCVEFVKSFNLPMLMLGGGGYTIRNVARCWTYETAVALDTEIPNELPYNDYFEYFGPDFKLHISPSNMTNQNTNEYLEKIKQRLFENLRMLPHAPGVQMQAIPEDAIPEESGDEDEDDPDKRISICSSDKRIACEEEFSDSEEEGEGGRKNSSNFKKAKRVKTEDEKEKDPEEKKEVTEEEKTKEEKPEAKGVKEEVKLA
Sequence of Histone deacetylase 2 (Homo sapiens) (Q92769 whole entry): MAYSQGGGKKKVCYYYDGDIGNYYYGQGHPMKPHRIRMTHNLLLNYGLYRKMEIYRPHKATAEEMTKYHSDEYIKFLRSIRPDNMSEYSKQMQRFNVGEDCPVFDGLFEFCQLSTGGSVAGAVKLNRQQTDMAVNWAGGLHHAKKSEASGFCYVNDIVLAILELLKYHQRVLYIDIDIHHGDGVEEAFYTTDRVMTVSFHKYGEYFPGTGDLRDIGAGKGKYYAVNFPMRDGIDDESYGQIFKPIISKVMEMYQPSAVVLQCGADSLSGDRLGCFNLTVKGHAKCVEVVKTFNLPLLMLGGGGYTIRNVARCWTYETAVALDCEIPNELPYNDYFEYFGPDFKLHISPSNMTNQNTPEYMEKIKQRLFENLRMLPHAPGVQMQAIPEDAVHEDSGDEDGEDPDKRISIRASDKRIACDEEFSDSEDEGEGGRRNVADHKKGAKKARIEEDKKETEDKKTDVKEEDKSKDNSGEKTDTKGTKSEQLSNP

As to `CCC[C@H]1CNC(=O)C(=O)N1C[C@@H]1CCCN1C[C@@H](CC1CCCCC1)N1C[C@H](Cc2ccc(O)cc2)N(CCc2ccccc2)C(=O)C1=O`, the entries for the “Ratio IC50” value in the test with CHO-K1 and with A549 [1] were >10 and 5, respectively. The IC50 in the test on A549 [2] was 52 µM; in test [3], > 100 µM; in the test with M14 [4], 8.8 µM.
With `O=C1NC[C@H](Cc2ccccc2)N(C[C@@H]2CCCN2C[C@@H](CC2CCCCC2)N2C[C@H](Cc3ccc(O)cc3)N(CCc3ccccc3)C(=O)C2=O)C1=O`, the inhibition result in [5], in test [6] and in test [7] was “inactive” throughout. For the same compound, the Activity result is “Dose-dependent effect” in the test on M14 [8], “Dose-dependent effect” in the test on M14 [9], 400% in the test with M14 [11] and 550% in the test with M14 [12]. Further, the result in the test with M14 [10], in the test on M14 [13], in the test on M14 [14], in the test on M14 [15] and in the test on M14 [18] was inactive. In addition, the result in the test on M14 [16] and in the test with M14 [17] was Active. For the same compound, the inhibition at 10 µM (in [19]; in the test with SK-MEL-28 [20]) was 100% in each case. The IC50 in test [21] is 2.7 µM; with SK-MEL-28 [22] (SK-MEL-28, 48 h), 0.56 µM; with A549 [2] it was > 100 µM; in [3], > 100 µM; in the test on M14 [4], 3.6 µM. The inhibition entry in the test on B16-F10, in the test on SK-MEL-28 [22] and in the test on M14 [4] was “Dose-dependent effect” throughout.
